# Peptide text beside a SMILES is read from it.
# Assays:
# [1] = Inhibition of Plasmodium falciparum falcipain-2 after 12 hrs by fluorescence spectroscopy-based on-bead assay; set-up: concentration or dose not given beside the values; details: concentration not given here
# In short: (§1)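 Library members on resin (PEGA, theoretical loading 0.40 mmol/g; added as DMSO suspension, 0.64 mM final inhibitor) preincubated with enzyme 12 h, then Cbz-Phe-Arg-AMC 40 μM added; AMC release followed by fluorescence (ex 380/em 460 nm). Kinetics compared with inhibitor-free amino-PEGA resin.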
# [2] = target: Rhodesain (Trypanosoma brucei rhodesiense) (UniProt Q95PM0); assay: Inhibition of Trypanosoma brucei rhodesiense rhodesain after 12 hrs by fluorescence spectroscopy-based on-bead assay; set-up: concentration or dose not given beside the values; details: concentration not given here; in short: as §1
# Rhodesain (Trypanosoma brucei rhodesiense), sequence (Q95PM0 1-450): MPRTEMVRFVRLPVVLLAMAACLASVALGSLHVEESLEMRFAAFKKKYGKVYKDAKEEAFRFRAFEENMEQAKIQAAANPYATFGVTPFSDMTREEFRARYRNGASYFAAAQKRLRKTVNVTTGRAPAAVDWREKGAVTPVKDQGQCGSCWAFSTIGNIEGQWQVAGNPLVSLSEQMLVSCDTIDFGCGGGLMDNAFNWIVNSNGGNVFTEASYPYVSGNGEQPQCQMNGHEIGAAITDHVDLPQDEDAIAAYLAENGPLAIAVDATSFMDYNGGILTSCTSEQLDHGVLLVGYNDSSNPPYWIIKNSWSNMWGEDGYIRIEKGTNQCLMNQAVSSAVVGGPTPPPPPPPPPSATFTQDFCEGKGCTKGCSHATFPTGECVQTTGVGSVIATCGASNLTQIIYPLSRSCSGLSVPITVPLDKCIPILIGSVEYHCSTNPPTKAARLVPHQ
Structure (SMILES),inhibition [1] [%],inhibition [2] [%]
CC(C)[C@H](NC(=O)[C@H](C)NC(=O)[C@@H](NC(=O)[C@H](CCC(N)=O)NC(=O)/C=C/C(=O)NCC(=O)NCC(=O)N[C@@H](Cc1ccccc1)C(=O)O)C1CCCCC1)C(N)=O (HELM PEPTIDE1{[O=C(/C=C/C(=O)[*:2])NCC(=O)NCC(=O)N[C@@H](Cc1ccccc1)C(=O)O].Q.[O=C([C@@H](N[*:1])C1CCCCC1)[*:2]].A.V.[am]}$$$$V2.0),40,31
CC(C)C[C@H](NC(=O)[C@@H](NC(=O)[C@H](CCC(N)=O)NC(=O)/C=C/C(=O)NCC(=O)NCC(=O)N[C@@H](Cc1ccccc1)C(=O)O)C1CCCCC1)C(=O)N[C@H](C(N)=O)C(C)C (HELM PEPTIDE1{[O=C(/C=C/C(=O)[*:2])NCC(=O)NCC(=O)N[C@@H](Cc1ccccc1)C(=O)O].Q.[O=C([C@@H](N[*:1])C1CCCCC1)[*:2]].L.V.[am]}$$$$V2.0),45,71
CC(C)[C@H](NC(=O)[C@H](C)NC(=O)[C@@H](NC(=O)[C@H](CCC(N)=O)NC(=O)/C=C/C(=O)NCC(=O)NCC(=O)N[C@@H](Cc1ccccc1)C(=O)O)c1ccccc1)C(N)=O (HELM PEPTIDE1{[O=C(/C=C/C(=O)[*:2])NCC(=O)NCC(=O)N[C@@H](Cc1ccccc1)C(=O)O].Q.[Phg].A.V.[am]}$$$$V2.0),34,17
CC(C)C[C@H](NC(=O)[C@@H](NC(=O)[C@H](CCC(N)=O)NC(=O)/C=C/C(=O)NCC(=O)NCC(=O)N[C@@H](Cc1ccccc1)C(=O)O)c1ccccc1)C(=O)N[C@H](C(N)=O)C(C)C (HELM PEPTIDE1{[O=C(/C=C/C(=O)[*:2])NCC(=O)NCC(=O)N[C@@H](Cc1ccccc1)C(=O)O].Q.[Phg].L.V.[am]}$$$$V2.0),50,62
CC(C)[C@H](NC(=O)[C@@H](NC(=O)[C@@H](NC(=O)[C@H](CCC(N)=O)NC(=O)/C=C/C(=O)NCC(=O)NCC(=O)N[C@@H](Cc1ccccc1)C(=O)O)c1ccccc1)C(C)C)C(N)=O (HELM PEPTIDE1{[O=C(/C=C/C(=O)[*:2])NCC(=O)NCC(=O)N[C@@H](Cc1ccccc1)C(=O)O].Q.[Phg].V.V.[am]}$$$$V2.0),63,45
"CC(=O)NC[C@H](NC(=O)/C=C/C(=O)NCC(=O)NCC(=O)N[C@@H](Cc1ccccc1)C(=O)O)C(=O)N[C@@H](Cc1ccccc1)C(=O)N[C@@H](C)C(=O)N[C@H](C(N)=O)C(C)C (HELM PEPTIDE1{[O=C(/C=C/C(=O)[*:2])NCC(=O)NCC(=O)N[C@@H](Cc1ccccc1)C(=O)O].[O=C([C@H](CN[*:3])N[*:1])[*:2]].F.A.V.[am]}|PEPTIDE2{[ac]}$PEPTIDE1,PEPTIDE2,2:R3-1:R2$$$V2.0)",45,15
"CC(=O)NC[C@H](NC(=O)/C=C/C(=O)NCC(=O)NCC(=O)N[C@@H](Cc1ccccc1)C(=O)O)C(=O)N[C@@H](Cc1ccccc1)C(=O)N[C@@H](CC(C)C)C(=O)N[C@H](C(N)=O)C(C)C (HELM PEPTIDE1{[O=C(/C=C/C(=O)[*:2])NCC(=O)NCC(=O)N[C@@H](Cc1ccccc1)C(=O)O].[O=C([C@H](CN[*:3])N[*:1])[*:2]].F.L.V.[am]}|PEPTIDE2{[ac]}$PEPTIDE1,PEPTIDE2,2:R3-1:R2$$$V2.0)",59,51
"CC(=O)NC[C@H](NC(=O)/C=C/C(=O)NCC(=O)NCC(=O)N[C@@H](Cc1ccccc1)C(=O)O)C(=O)N[C@@H](Cc1ccccc1)C(=O)N[C@H](C(=O)N[C@H](C(N)=O)C(C)C)C(C)C (HELM PEPTIDE1{[O=C(/C=C/C(=O)[*:2])NCC(=O)NCC(=O)N[C@@H](Cc1ccccc1)C(=O)O].[O=C([C@H](CN[*:3])N[*:1])[*:2]].F.V.V.[am]}|PEPTIDE2{[ac]}$PEPTIDE1,PEPTIDE2,2:R3-1:R2$$$V2.0)",46,61
